High-throughput results as filed in PubChem BioAssay.
CHOP inh – inhibitors of CHOP induction in ER stress response. CHO-K1 CHOP-promoter luciferase, tunicamycin-induced, 15-18 h. inhibition, % at 10 µM. 220,000 compounds, 3.8% hits. AID 2732;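 active = compounds that reduced the stress-induced luciferase reporter signal by more than about 70% of percent inhibition, limit read from the data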;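 also: 0% = tunicamycin plus vehicle and 100% = wells without tunicamycin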
A1 inh – inhibitors of the anti-apoptotic protein A1, read as caspase activation. MEF A1-2A-BIM cells, Caspase-Glo 3/7 luminescence, 3 h; percent of clofoctol response, vehicle zero. caspase activation, % (concentration not given with the values). 330,000 compounds, 0.066% hits;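 active = over half of replicate activation scores above 10%, or exactly half above 10 with the replicate mean above 10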
XBP1 UPR activ – adaptive UPR (XBP1) activation; activation, % at 20 µM; 330,000 compounds, 0.33% hits; CHO-XBP1 luciferase reporter, IRE1-XBP1 UPR activation, luminescence; percent of tunicamycin response, DMSO as zero;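 active = versus positive control, 20 µM dose yields 30% or more activation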;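 also: 100% = tunicamycin at 10 µg/mL and 0% = DMSO only wells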
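Signal: luciferase luminescence; Assay system: CHO-XBP1 luciferase reporter cells; Amount: one thousand reporter cells per well; Dosing: 20 µM single concentration, DMSO 1%; Benchmarks: high control tunicamycin 10 µg/mL final, low control DMSO vehicle only; Schedule: 6 h compound exposure at 37 °C, 5% CO2; Evaluation: percent activation relative to tunicamycin reference.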
UPR CHOP act – activators of apoptotic arm of unfolded protein response (CHOP) | AID 449763 | CHO-CHOP luciferase reporter, UPR activation, luminescence; percent of tunicamycin response over DMSO baseline | 330,000 compounds, 0.34% hits | activation, % at 10 µM;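 active = at 10 µM dose, activation of 40% or more, normalized to positive control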;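 also: 100% = tunicamycin at 10 µg/mL and 0% = DMSO alone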
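Assay system: CHO-CHOP cells, stable luciferase reporter of PERK-eIF2a-CHOP signalling / Buffer or medium: F12 plus 10% serum / Compound dosing: one dose, 10 µM in 0.5% DMSO / Times: 6 h compound treatment, 37 °C / Technique: luciferase luminescence / Read-out: % reporter activation, DMSO baseline versus tunicamycin full activation / Benchmarks: tunicamycin and DMSO controls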
CHOP UPR conf – apoptotic UPR (CHOP) activation, confirmed | shares compounds with UPR CHOP act | CHO-CHOP cells, CHOP-luciferase reporter luminescence; percent of tunicamycin response, DMSO as zero | activation, % at 10 µM | 1,000 compounds, 64% hits; in the data active = activation above about 33%;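 also: 0% = DMSO wells and 100% = tunicamycin 10 µg/mL wells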
XBP1 UPR conf – confirmation of adaptive unfolded protein response (XBP1) activators; shares compounds with XBP1 UPR activ; CHO-XBP1 IRE1-XBP1 luciferase reporter, luminescence; activation, % at 20 µM; 1,000 compounds, 63% hits; AID 485299;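 active = reporter signal at least 30% of the positive control's activation in two or more of four replicate wells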;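 also: plate controls were DMSO negative control for no effect and tunicamycin 10 µg/mL positive control for full effect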
Starred values were filed as active, the others as inactive; x = no result given. The full list was thinned out, with hits kept by preference.

SMILES	CHOP inh	A1 inh	XBP1 UPR activ	UPR CHOP act	XBP1 UPR conf	others
Cc1ccc2c(c1)C(c1ccc([N+](=O)[O-])cc1)=NNC(c1ccc(Br)cc1)=N2	94*	-1	84*	75*	74*	CHOP UPR conf=25
COc1ccc2c(c1)CCc1c(C(=O)NCCc3ccc(OC)c(OC)c3)noc1-2	3	0	-2	0	x
COC(=O)c1c(NC(=O)CC2Nc3ccccc3NC2=O)sc(C)c1C (configuration not stated)	35	1	47*	160*	31*	CHOP UPR conf=40*
COc1ccc(N=c2oc3c(OC)cccc3cc2C(=O)NCc2ccco2)c(OC)c1	89*	0	74*	172*	22	CHOP UPR conf=101*
O=C(Cc1ccccc1)Nc1nc(-c2ccc(F)c(F)c2)cs1	x	0	5	2	x
Nc1nnc(SC2CC(=O)N(c3ccccc3)C2=O)s1 (configuration not stated)	4	1	-1	0	x
CCCCC1(COC(=O)CCC(=O)O)C(=O)N(c2ccccc2)N(c2ccccc2)C1=O	x	0	-4	2	x
c1cc(CNc2ccc3c(c2)OCCO3)ccn1	54	0	-7	1	x
CCOC(=O)c1c(NC(=O)CSc2nnnn2-c2ccc(OC)cc2)sc(C)c1C	40	1	1	57*	x	CHOP UPR conf=1
CCN(CC)S(=O)(=O)c1cccc(C(=O)N[C@H](C(=O)O)C(C)C)c1	4	0	-3	1	x
Cc1c(C#N)c(NC(=O)CCl)n(Cc2ccccc2)c1C	-12	0	-5	113*	x	CHOP UPR conf=57*
COc1cc(C(=O)N2CCN(S(=O)(=O)c3cccs3)CC2)cc(OC)c1C	-15	0	-2	3	x
O=[N+]([O-])c1ccc(Cl)c(-c2ccc(/C=N/c3c(-c4ccco4)nc4ccccn34)o2)c1	54	0	90*	74*	95*	CHOP UPR conf=0
CC(C)CCN(C(=O)c1ccncc1)c1c(N)n(Cc2ccccc2)c(=O)[nH]c1=O	x	0	0	1	x
CCc1ccc(C(C)NC(=O)Cc2ccc(F)cc2)cc1 (configuration not stated)	-7	0	2	-1	x
O=C(/C=C1\NC2(CCCC2)Cc2ccccc21)C(=O)N/N=C/c1ccc(O)c(O)c1	54	0	92*	124*	80*	CHOP UPR conf=68*
COc1ccc(C(CNC(=O)Cc2ccccc2F)N2CCCCC2)cc1 (configuration not stated)	26	-1	-2	0	x
C/C(=N\Nc1ncnc2sc(C)c(C)c12)c1ccccn1	x	-1	97*	97*	122*	CHOP UPR conf=88*
COc1ccc(OCC(=O)Nc2ccc3oc(-c4ccncc4)nc3c2)cc1	0	-2	-2	0	x
CCOc1ccccc1NC(=S)N(CCCN1CCOCC1)Cc1cn(C)c2ccccc12	14	1	-2	1	x
O=C(c1ccc(N2C(=O)c3ccccc3C2=O)cc1)N1CCCCC1	x	0	3	0	x
COc1cc(/C=C/C(=O)N2C(=O)c3cccc(N)c3C2=O)cc(OC)c1OC	94*	2	4	68*	x	CHOP UPR conf=53*
Cc1sc(NC(=O)c2cc(-c3ccc(Cl)cc3)nc3ccccc23)c(C(N)=O)c1C	-25	0	199*	107*	183*	CHOP UPR conf=85*
CCOc1ccc(/C=C2/SC(=S)N(n3c(C)ccc3C)C2=O)cc1	21	-1	-2	1	x
N#CCC(=O)N/N=C/c1cn(Cc2cccc3ccccc23)c2ccccc12	21	0	130*	8	103*
CCc1ccc(CN(C)Cc2nc(COc3ccccc3)no2)nc1	-2	1	2	-1	x
COc1ccccc1C(=O)Nc1ccccc1SC(=O)c1ccccc1OC	x	0	34*	12	24
CC1(C)C=Cc2c(c3c(c4c(=O)c(-c5ccc(O)cc5)coc24)OC(C)(C)CC3)O1	92*	1	54*	87*	64*	CHOP UPR conf=44*
